Screening results deposited in PubChem BioAssay by Broad Institute.
Most compounds without a hit are left out; they make up all but 3.4% or so of the library.
S100A4 MyoIIA – inhibitors of human S100A4 binding to myosin IIA peptide. P26447. S100A4/TAMRA-MyoIIA peptide fluorescence polarization. inhibition, % at 10.7 µM. 360,000 compounds, 0.14% hits. AID 652163;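 active means mean inhibition of at least 70% across replicates, with every replicate also reaching that level; inconclusive means mean inhibition reaches 70% but some replicates fall short; inactive means mean inhibition below 70%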
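Material: human S100A4 monomer with TAMRA-labelled myosin IIA peptide; buffer or medium: HEPES pH 7.2 with CaCl2, KCl, NaCl, DTT, Triton; compound dosing: one concentration per compound; schedule: 5 min incubation before reading; benchmarks: neutral control DMSO, positive control TFP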
MLL AF4-AF9 inh – blocks AF4 peptide binding to human AF9; inhibition, % at 10 µM; AlphaScreen, biotin-AF4 peptide binding to FLAG-AF9; 350,000 compounds, 0.47% hits;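 active means every replicate reaching a set inhibition limit, whatever the replicate mean, cut at about 25% in these data; inconclusive means mean inhibition reaches that limit but some replicates miss it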;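 further: 0% = plate neutral control median and 100% = total signal loss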
E-sel inducer – E-selectin induction on HUVECs; 260,000 compounds, 0.37% hits; AID 686992; P16581; HUVEC E-selectin immunofluorescence imaging; normalized: neutral wells 0, TNF-alpha wells 100; activation, % at 7.58 µM;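 active means mean E-selectin-positive cell signal at least 10% of the positive control, reached in at least 60% of replicates, without over 20% cell loss; inconclusive means no rule given, readout overlaps actives, possibly toxicity-flagged; inactive means the rest, including those meeting only one limit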
Target sequence (P16581 whole entry, looked up): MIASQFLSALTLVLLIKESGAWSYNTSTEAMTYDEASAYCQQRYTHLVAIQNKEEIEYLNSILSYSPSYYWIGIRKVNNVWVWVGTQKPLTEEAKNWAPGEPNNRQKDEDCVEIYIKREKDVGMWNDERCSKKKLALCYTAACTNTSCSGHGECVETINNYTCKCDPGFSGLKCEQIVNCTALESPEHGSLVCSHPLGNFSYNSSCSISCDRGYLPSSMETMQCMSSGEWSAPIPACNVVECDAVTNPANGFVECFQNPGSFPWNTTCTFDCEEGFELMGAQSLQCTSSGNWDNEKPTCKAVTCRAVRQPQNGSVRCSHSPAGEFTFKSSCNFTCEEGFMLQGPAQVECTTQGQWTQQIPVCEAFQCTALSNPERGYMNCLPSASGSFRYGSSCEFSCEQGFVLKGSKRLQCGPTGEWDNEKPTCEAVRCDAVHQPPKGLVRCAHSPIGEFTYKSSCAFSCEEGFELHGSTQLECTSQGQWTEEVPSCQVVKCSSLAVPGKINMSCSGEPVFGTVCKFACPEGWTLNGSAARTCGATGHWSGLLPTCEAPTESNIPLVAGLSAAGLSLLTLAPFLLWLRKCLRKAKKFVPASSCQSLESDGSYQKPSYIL
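Material: HUVEC primary endothelial cells; Amount: 3,000 cells per well; Dosing: single concentration; Medium: EGM-2 growth medium on 0.1% gelatin-coated wells; Read-out basis: percent E-selectin-positive cells; Signal: immunofluorescence imaging; Control set: TNF-alpha, DMSO.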
SIRT5 inh – sirtuin-5 (human) deacylase inhibition; Q9NXA8; Purified SirT5, succinyl-peptide AMC, trypsin-coupled fluorescence; inhibition, % at 15 µM; 330,000 compounds, 1.1% hits; AID 652115; in the data active means inhibition above about 15%; inconclusive means no clear call, values can overlap the other calls
rRNA inh HTS – inhibitors of bacterial rRNA selective over humanized ribosomes; E. coli WT GFP vs humanized-ribosome RFP mutants, fluorescence, 24 h; stronger effect = lower value; DMSO median 0, no signal -100; GFP signal change (wild-type ribosome), % (concentration not given with the values); 350,000 compounds, 1.6% hits; AID 720706;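 active means significant combined selectivity score with lowered wild-type GFP, culture density cut under 30%, mutant RFP and density less affected; inactive means any of these conditions unmet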
ERAP1 HTS inh – ERAP1 (human) enzyme inhibition. Q9NZ08. recombinant ERAP1, Leu-AMC fluorescence, 60 min. inhibition, % at 10.7 µM. 340,000 compounds, 0.15% hits. AID 652197;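 active means mean replicate inhibition of at least 30%, or all replicates individually reaching that 30% level; inactive means mean below 30% and not every replicate reaching it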;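 further: 0% = neutral control wells and 100% = L-leucinethiol positive control wells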
Active calls of the source: *; ? = inconclusive; nt = not tested or not shown.

SMILES	S100A4 MyoIIA	MLL AF4-AF9 inh	E-sel inducer	SIRT5 inh	rRNA inh HTS	ERAP1 HTS inh
COC(=O)CC1=C(C)C(=O)CC2C(C)(C)CCCC12C (centres undefined)	-11	-1	nt	18*	-6	-1
Cc1cc(OCc2nnc(SC(C)C(=O)O)n2Cc2ccccc2)ccc1Cl (centres undefined)	15	-2	nt	24*	-31	-10
CCN(CC)CCNc1ccc(CO)c2oc3cc(Cl)ccc3c(=O)c12	-1	9	nt	-1	0	6
C[C@H]1CN([C@@H](C)CO)C(=O)c2cccc(NC(=O)Nc3cccc4ccccc34)c2O[C@H]1CN(C)Cc1ccc(-c2ccccc2)cc1	nt	nt	90*	nt	1	nt
CCOc1cc(-c2sc(Nc3cc(C)ccc3OC)n[n+]2-c2ccccc2)ccc1OC	9	16	0	nt	7	2
COc1cccc(NC(=O)c2ccc(OC(F)(F)F)cc2)c1	10	nt	42*	nt	-1	-2
COc1ccc2c3c(n(C)c2c1)[C@@H](CO)N(C(=O)Nc1ccc(F)cc1)CC31CCN(C)CC1	82*	-2	0	nt	1	-4
CCOc1ccc(/C=N/NC(=O)c2ccccc2Cl)cc1CN1CC2CC(C1)c1cccc(=O)n1C2 (centres undefined)	-8	nt	nt	nt	3	-5
C[C@H](CO)N1C[C@H](C)[C@@H](CN(C)C(=O)Nc2ccc3c(c2)OCO3)OCCCC[C@H](C)Oc2ccc(NS(C)(=O)=O)cc2C1=O	-9	0	0	-4	2	0
COc1ccccc1-c1cc2nc(NCCc3ccc(S(N)(=O)=O)cc3)ccn2n1	0	2	nt	nt	-18	-1
C[C@H](CO)N1C[C@H](C)[C@@H](CN(C)Cc2ccc(Oc3ccccc3)cc2)Oc2c(NC(=O)Cc3ccccc3)cccc2C1=O	nt	nt	nt	nt	6	nt
CN(c1ccccc1)S(=O)(=O)c1ccc(-c2ccccc2)cc1	-7	1	1	0	-24*	2
Cc1cccc(NCc2cc(Cl)ccc2O)n1	3	-4	nt	-2	-52*	0
C/C=C/c1ccc([C@@H]2[C@H](CN(C)S(C)(=O)=O)N[C@@H]2CO)cc1	-11	-5	0	-1	2	-2
Fc1ccc(Nc2nc(NCc3ccco3)c3ccccc3n2)cc1	-1	nt	0	-5	-41*	-15
COc1cc2c(cc1OC)C(=S)NC1(CCCC1)C2	4	1	?	38*	-6	-1
O=c1[nH]c2ccccc2cc1CN(Cc1cccnc1)S(=O)(=O)c1ccc([N+](=O)[O-])cc1	-3	0	nt	4	-21*	0
CN1C(=O)c2cc(NC(=O)NC3CCCC3)ccc2OC[C@@H]2O[C@@H](CC(=O)NCC3CC3)CC[C@H]21	8	-5	0	-1	4	1
CCOC(=O)c1sc2nc(NC(=O)C(C)(C)C)sc2c1C	-1	-12	0	3	-20*	4
CCOC(=O)c1sc2nc(OCCN3CCOCC3)cc(C)c2c1N	-6	3	0	17*	-9	1
CCn1cc(/C=C(\NC(=O)c2cc(OC)c(OC)c(OC)c2)C(=O)NCCCN2CCOCC2)c2ccccc21	-1	25*	0	-2	5	-3
CC(C)NC(=O)Nc1ccc2c(c1)CC(=O)N(C)C[C@@H](C)[C@@H](CN(C)C)O2	nt	nt	nt	nt	1	nt
COc1ccc(NC(=S)N2CCC(C(=O)c3ccc(F)cc3)CC2)c(OC)c1	-3	2	nt	25*	-8	-1
C[C@@H]1CC=CC[C@@H](c2cccc(Cl)c2)NC(=O)[C@@H](C)N(C)C(=O)c2ccccc2O1 (mixture of isomers)	nt	nt	nt	nt	-56	nt
CCNC(=S)N/N=C/c1cc(C)ccc1C	27	4	nt	3	3	-2
SMILES	S100A4 MyoIIA	MLL AF4-AF9 inh	E-sel inducer	SIRT5 inh	rRNA inh HTS	ERAP1 HTS inh
C[C@@H]1CN([C@H](C)CO)S(=O)(=O)c2ccc(C#CC3CCCCC3)cc2O[C@H]1CN(C)Cc1cccnc1	3	10	0	4	0	0
Cc1ccc(S(=O)(=O)Nc2ccc3c(c2)C(=O)N([C@@H](C)CO)C[C@H](C)[C@H](CN(C)S(=O)(=O)c2cccs2)OCCCC[C@@H](C)O3)cc1	-20	0	0	18*	1	1
O=C(Nc1ccc(NC(=O)c2cccs2)cc1)c1ccc2c(c1)OCO2	1	4	0	-2	9	0
CCC(=O)Nc1ccc2c(c1)C(=O)N(C)[C@@H]1CC[C@H](CC(=O)O)O[C@H]1CO2	1	0	0	-3	3	-1
O=S(=O)(NCc1ccc(Cl)cc1)NCc1ccc(Cl)cc1	-1	0	0	-3	3	-3
O=C(/C=C/c1ccccn1)c1ccc(Br)cc1O	-2	2	105*	0	-14	-1
CC(C)C(=O)Nc1nc(-c2ccc([N+](=O)[O-])cc2)cs1	-10	3	-1	3	-3	0
NCC(c1ccccc1)c1c[nH]c2ccccc12 (centres undefined)	-1	10	0	-4	-32	0
Cn1c(=O)cc(SCC(=O)N2CCN(C3CCCCC3)CC2)c2ccccc21	-1	-6	nt	17*	0	-6
C[C@@H]1CN([C@H](C)CO)S(=O)(=O)c2ccc(C#CC3CCCCC3)cc2O[C@@H]1CN(C)Cc1cccnc1	-25	7	0	99*	-5	2
CC(OC(=O)c1nsc(Cl)c1Cl)C(=O)NCCc1ccccc1 (centres undefined)	-2	0	29*	-3	1	1
C[C@H](CO)N1C[C@H](C)[C@H](CN(C)Cc2ccc(C(F)(F)F)cc2)Oc2ccc(NC(=O)Nc3ccc(C(F)(F)F)cc3)cc2CC1=O	-2	2	0	1	4	1
Cc1ccc(Nc2nc(N)c3ccccc3n2)cc1Cl	1	8	1	-1	-28	-33
COc1ccc(S(=O)(=O)Nc2cccc(-c3ccc(N4CCCCCC4)nn3)c2)cc1OC	1	0	nt	0	6	-2
C[C@H]1CN([C@@H](C)CO)C(=O)c2cccc(NC(=O)NC3CCCCC3)c2O[C@H]1CN(C)Cc1ccc(C(=O)Nc2ccccc2N)cc1	5	0	nt	-5	-1	-2
